From ChEMBL document CHEMBL4513216, “Probing the Open Global Health Chemical Diversity Library for Multistage-Active Starting Points for Next-Generation Antimalarials” (ACS Infect Dis, 2020)

Test: Toxicity liver stage against HepG2, at 10uM
Assay type: cell-based
Set-up: test concentration 10 uM, cell line HepG2-A16-CD81EGFP
Details: human, HepG2-A16-CD81EGFP cells; read-out: INHIBITION
Outline: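 Uninfected HepG2-A16-CD81EGFP cells, 3 × 10^3 per well, 1536-well, plated on prespotted compound at 10 μM final, parasite-free screening media added to match infected plates; puromycin 10 μM positive, DMSO 0.5% negative; run in parallel with 48 h PbLuc assay at 37 °C, 5% CO2; viability by CellTiter-Glo luminescence, normalized to controls.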

| SMILES | cytotoxicity at 10 µM [%] |
| --- | --- |
| c1cc(CNCCc2cn3ccccc3n2)c2c(c1)OCCCO2 | 15.2 |
| COc1ccc(CN[C@@H]2CO[C@H](CNC(=O)N3CCOCC3)[C@H]2O)cc1 | -1.57 |
| COC(=O)c1ccc2nc(CO[C@H]3CN(CC4CC4)C[C@H]3F)[nH]c2c1 | 2.52 |
| CC(C)NC(=O)N1CCN2C(=O)OC[C@H]2C1 | 4.62 |
| O=C(CCn1cccc1)NCc1ccc(CN2CCCCCC2)o1 | -5.2 |
| CCOCCCNC(=O)C1(C)CCC(=O)N1c1ccccc1F (stereo not given) | -4.42 |
| CSc1ccc(C(=O)N2CC(=O)N(CC(C)(C)C)CC(O)C2)cc1 (stereo not given) | 8.6 |
| Cn1nc(CNC(=O)C2CCN(S(C)(=O)=O)CC2)cc1C1CC1 | -2.87 |
| Cc1nc(N2CCCC2)nc2c1CN(C(=O)N(C)C)CC2 | 4.29 |
| COCCC(=O)NCC1Cn2nnc(-c3cccc(F)c3)c2CO1 (stereo not given) | 0.0508 |
| CCCN(CCC)c1ncc(S(=O)(=O)c2ccc(OC)cc2)c(N)n1 | 7.79 |
| CSCc1cccc(S(=O)(=O)N2CCCCC2)c1 | 6.61 |
| Cc1cc(N)n(-c2ccc3nnc(C)n3n2)n1 | 5.89 |
| COCCCNC(=O)c1cc(C(C)C)nc(N2CCCCCC2)n1 | 9.15 |
| CNC(=O)C1CN(C)CCN(C(=O)CCn2nnc3ccccc32)C1 (stereo not given) | 2.71 |
| CC(=O)NC(Cc1c[nH]c2cc(F)ccc12)C(=O)Nc1nonc1C (stereo not given) | -9.93 |
| CCOC(C)C(=O)NCc1cccc(CN2CCCCCC2)c1 (stereo not given) | 15.5 |
| CC(C)OCCS(=O)(=O)N1CCN(Cc2ccco2)CC1 | -11.3 |
| COc1ccc2c(c1)CCCN(C(=O)NCC1CCCO1)C2 (stereo not given) | 1.06 |
| Cc1ccc(C(=O)NCC(O)c2ccc(Cl)s2)c(=O)[nH]1 (stereo not given) | -20.7 |
| CSc1ccsc1C(=O)NC(Cc1ccccc1)C(N)=O (stereo not given) | -5.24 |
| COC(=O)CNC(=O)c1cccc(C(=O)N(C)c2ccccc2)c1 | 6.93 |
| Cc1ccc(C(=O)N(C)Cc2ccc(Br)s2)c(=O)[nH]1 | 5.02 |
| CC(C)c1nc2c(n1C)CCN(CC(=O)NCc1ccccn1)C2 | -8.52 |
| Cc1noc(C)c1CN(Cc1ccccc1)C(C)CN1CCOCC1 (stereo not given) | 7.97 |
| CC(=O)N(C)c1nc(CN2CCN(Cc3nccn3C)CC2)cs1 | 8.82 |
| Cc1ccc2c(c1)C(NCc1ncnn1C)CC2 (stereo not given) | 6.32 |

| SMILES | cytotoxicity at 10 µM [%] |
| --- | --- |
| CN1CCC(CNC(=O)c2ccc(O)nc2)c2ccccc21 (stereo not given) | 13.9 |
| CCN1CCN(CCCNC(=O)c2cc3ccc(C)cc3nc2C)CC1 | 5.33 |
| CCc1c(C)nc2ccccc2c1N1CCC(NC(C)=O)CC1 | 11.2 |
| CCN(CC)C(=O)CN(C)Cc1nc2c(cnn2C)c(=O)[nH]1 | -0.958 |
| CS(=O)(=O)N1CCC(c2nnc3ccc(C(=O)NC4CCC4)cn23)C1 (stereo not given) | 3.6 |
| Nc1ccnc(N2C[C@H](O)[C@@H](N3CCN(c4ccccn4)CC3)C2)n1 | 6.7 |
| CN(C)Cc1csc(-c2nccn2Cc2ccc(C(=O)O)cc2)c1 | -1.3 |
| CCC[C@@H]1CN(Cc2ccc(C(F)(F)F)nc2)C[C@H]1C(=O)O | 0.425 |
| Cc1cccc2c1nc(CCO)n2-c1ccc(C(=O)N2CCOCC2)o1 | 3.69 |
| CCC(Nc1ncnc2sc(C(=O)O)c(C)c12)c1ccnn1C (stereo not given) | 0.512 |
| CC(=O)c1cc(C(=O)N2CCC(CC(C)C)C2)c(=O)[nH]c1C (stereo not given) | 4.4 |
| CSCc1noc(CN2CCCCC2CCc2ccc(O)cc2)n1 (stereo not given) | -1.58 |
| CCc1[nH]c2c(CNc3nccc(N)n3)cc(C)cc2c1C | 3.4 |
| O=C(O)[C@@H]1CN(Cc2ccc(-c3cc[nH]n3)s2)C[C@H]1C1CC1 | 5.13 |
| CCn1cnnc1CN(C)C(=O)c1cc(COc2cccc(F)c2)[nH]n1 | 12.3 |
| Cc1[nH]c2c(F)cccc2c1CC(=O)N1CCN(C2CCSCC2)CC1 | 4.82 |
| CSCC(=O)N1CCc2nc(C)nc(NCc3ccccc3)c2CC1 | 1.69 |
| Cc1ccc(C)c(C(=O)N2CCOC(CCN(C)C)C2)c1 (stereo not given) | -0.63 |
| COCC1(NC(=O)Nc2nc(C)ns2)CCCC1 | 0.512 |
| O=C(NCc1cn2cccnc2n1)C1CC(=O)N(Cc2ccccn2)C1 (stereo not given) | 2.69 |
| CN(CC1=CCCN(CCc2ccccn2)C1)C(=O)c1ccco1 | 1.7 |
| CCn1cc(-c2cc(-c3cc(CC(=O)O)cs3)nc(N)c2C#N)c(C)n1 | 1.16 |
| Cc1cc(C(=O)NCCC2CCN(C)CC2)ccc1N(C)S(C)(=O)=O | 5.82 |
| c1ccc(CCNc2ncnc3c2CCN(Cc2c[nH]cn2)CC3)cc1 | 3.16 |
| CNc1cc(CNC(=O)c2ccccn2)nc(-c2ccncc2)n1 | -2.63 |
| O=C(c1cccs1)N1CCC(O)(CN2CCc3ccccc3C2)C1 (stereo not given) | 1.49 |
| COc1cnc(C2(O)CCN(C(=O)c3ccncc3)CC2)c(OC)n1 | -4.38 |

| SMILES | cytotoxicity at 10 µM [%] |
| --- | --- |
| CN(C)CC(=O)N1C[C@@H]2CC[C@H](Oc3ccccc3Cl)[C@@H]2C1 | 3.22 |
| c1cc(CN2CCCC2c2noc(C3CC3)n2)on1 (stereo not given) | -0.628 |
| CNS(=O)(=O)c1ccc(CNC(=O)c2cccc(C)n2)cc1 | 7.17 |
| CC(C(=O)N1CCCCCC1)N1CCN(Cc2nccn2C)CC1 (stereo not given) | -5.28 |
| COC(=O)NCCC(=O)NC(C)Cc1cccc(Br)c1 (stereo not given) | -15.8 |
| Cn1cc(CCC(=O)N2CCCN(c3ncccc3C#N)CC2)cn1 | 2.88 |
| CC(C)(C)c1n[nH]c(C2CN(CCc3cccs3)CCO2)n1 (stereo not given) | -7.36 |
| COc1nc(C)cc(C)c1CNC(=O)N(C)Cc1cnn(C)c1 | -4.64 |
| OCCn1cc(CN2CCN(CCOc3ccccc3)CC2)cn1 | -8.43 |
| CCc1nccn1C1CCCN(C(=O)CCc2nccs2)C1 (stereo not given) | -14.3 |
| COc1ccccc1N1CCC(CNCc2cccc(O)c2)C1 (stereo not given) | -9.04 |
| CN(C)c1cc2c(nn1)CCN(C(=O)Cc1noc3ccccc13)C2 | -10.7 |
| CCOc1ccccc1C(CC(=O)Nc1ccccc1F)NC(C)=O (stereo not given) | -15.4 |
| O=C(COCc1ccccc1)N1CCCC(n2cncn2)C1 (stereo not given) | -8.6 |
| CC(O)(CN1CCC2(CC1)OCCO2)c1cccc(C(F)(F)F)c1 (stereo not given) | -9.21 |
| COC(=O)COc1cccc(NS(=O)(=O)c2cc(C(=O)O)cs2)c1 | -5.25 |
| CS(=O)(=O)NCc1cncc2c1CCN(C(=O)N1CCCC1)C2 | 12.8 |
| COC1COC2(CCN(Cc3ccccc3C)CC2)C1 (stereo not given) | 2.84 |
| c1ccc(N2CCCC3(CCN(Cc4ccsc4)C3)C2)nc1 (stereo not given) | -14 |
| Cc1cnc(N2CC[C@H]3[C@@H]2CCC(=O)N3c2cccnc2)nc1 | -0.298 |
| COCC(=O)NCc1cc(=O)n2c(n1)CN(CC1CCOC1)CCC2 (stereo not given) | 1.47 |
| CS(=O)(=O)N[C@@H]1CN(C(=O)c2ccccn2)[C@@H]2CCCO[C@@H]21 | 4.3 |
| O=C(NC1CC1)C1=CC2(CCN(CC3CC3)CC2)c2ccccc21 | 3.11 |
| Cc1ccc(CN2CC[C@]3(C[C@H](OCc4ccccn4)CO3)C2)o1 | -0.617 |
| CN(Cc1ccco1)[C@@H]1CN(C(=O)C2CCOCC2)C[C@@H]2CCCO[C@@H]21 | 3.48 |
| CN(C)C(=O)NC1COC2(CCN(Cc3ccccc3)CC2)C1 (stereo not given) | 4.14 |
